{"data": "Measurements collected from several papers", "note": "Protocols differ between the studies behind these lines. pIC50: −log10 of the molar value."}
{"Structure (SMILES)": "O=C(c1ccc(F)cc1)c1c[nH]c2ncc(-c3ccnc(N4CCOCC4)c3)cc12", "cell line": "A549", "test": "cell growth or viability, MTT", "setting": "10 µM, 48 h", "measurement": "viability", "result": "94.1%"}
{"Structure (SMILES)": "CC(=O)O[C@H]1C[C@H](O[C@H]2[C@@H](O)C[C@H](O[C@H]3[C@@H](O)C[C@H](O[C@H]4CC[C@@]5(C)[C@H](CC[C@@H]6[C@@H]5C[C@@H](O)[C@]5(C)[C@@H](C7=CC(=O)OC7)CC[C@]65O)C4)O[C@@H]3C)O[C@@H]2C)O[C@H](C)[C@H]1O[C@@H]1O[C@H](CO)[C@@H](O)[C@H](O)[C@H]1O", "cell line": "A549", "test": "cell growth or viability, MTT", "setting": "5 µM, 24 h", "measurement": "inhibition", "result": "74.8%"}
{"Structure (SMILES)": "CCC(=O)Oc1cccc2c1C(=O)C=CC2=O", "cell line": "HFF-1", "test": "cell growth or viability, MTT", "setting": "48 h", "measurement": "pIC50", "result": 5.11}
{"Structure (SMILES)": "C[C@@H]1C[C@@H]([C@H](O)CC2CC(=O)NC(=O)C2)C(=O)[C@@H](C)C1", "cell line": "NIH3T3", "test": "cell growth or viability, MTT", "setting": "24 h", "measurement": "pIC50", "result": 6.10}
{"Structure (SMILES)": "CN1CCN(c2ccc(-c3cnc4[nH]cc(C(=O)c5ccc(F)cc5)c4c3)cc2)CC1", "cell line": "A549", "test": "cell growth or viability, MTT", "setting": "10 µM, 48 h", "measurement": "viability", "result": "73%"}
{"Structure (SMILES)": "O=C1C=CC(=O)c2ccccc21", "cell line": "HFF-1", "test": "cell growth or viability, MTT", "setting": "48 h", "measurement": "pIC50", "result": 4.57}
{"Structure (SMILES)": "O=C(O)CCn1cc(C(=O)c2ccc(F)cc2)c2cc(-c3ccc(N4CCNCC4)nc3)cnc21", "cell line": "A549", "test": "cell growth or viability, MTT", "setting": "10 µM, 48 h", "measurement": "viability", "result": "88.5%"}
{"Structure (SMILES)": "CCCCCCCCc1ccc(C(=O)Nc2ccccc2C(=O)OCC)cc1", "cell line": "PC-3", "test": "cell growth or viability, MTT", "setting": "72 h", "measurement": "pIC50", "result": "< 4.00"}
{"Structure (SMILES)": "CNC(=O)c1cc(Oc2ccc(NC(=O)Nc3cc(C(C)(C)C)nn3-c3ccc4ncccc4c3)c(F)c2)ccn1", "cell line": "HUVEC", "test": "cell migration", "measurement": "pIC50", "result": 10.66}
{"Structure (SMILES)": "Cc1cc(C)cc(COc2cc3c(cc2OCc2cc(C)cc(C)c2)[C@H]2C[C@](O)(Cc4cn(CC(=O)Nc5ccc(S(=O)(=O)F)cc5)nn4)C[C@H](C)N2CC3)c1", "cell line": "PC-3", "test": "cell growth or viability, MTT", "measurement": "pIC50", "result": 5.88}
{"Structure (SMILES)": "O=C(O)CCCc1ccc(N(CCCl)CCCl)cc1", "cell line": "PC-3", "test": "cell growth or viability, CCK-8", "setting": "48 h", "measurement": "pIC50", "result": "< 4.30"}
{"Structure (SMILES)": "COc1ccc(C(=O)c2c[nH]c3ncc(-c4ccc(N5CCN(S(C)(=O)=O)CC5)nc4)cc23)cc1", "cell line": "A549", "test": "cell growth or viability, MTT", "setting": "10 µM, 48 h", "measurement": "viability", "result": "80.2%"}
{"Structure (SMILES)": "Nc1nc2sc(CCCCc3ccc(C(=O)N[C@@H](CCC(=O)O)C(=O)O)cc3)cc2c(=O)[nH]1", "cell line": "R2/PCFT4", "test": "cell growth or viability", "setting": "96 h, pH 7.2", "measurement": "pIC50", "result": "< 6.00"}
{"Structure (SMILES)": "CC(C)(C)OC(=O)N1CCN(c2ccc(-c3cnc4[nH]cc(C(=O)c5ccc(F)cc5)c4c3)cn2)CC1", "cell line": "A549", "test": "cell growth or viability, MTT", "setting": "10 µM, 48 h", "measurement": "viability", "result": "76.3%"}
{"Structure (SMILES)": "N[C@@H](Cc1ccc(N(CCCl)CCCl)cc1)C(=O)O", "cell line": "PC-3", "test": "cell growth or viability, CCK-8", "setting": "48 h", "measurement": "pIC50", "result": "< 4.30"}
{"Structure (SMILES)": "Cc1cc(C)cc(COc2cc3c(cc2OCc2cc(C)cc(C)c2)[C@H]2C[C@](O)(Cc4cn(-c5ccc(S(=O)(=O)F)cc5)nn4)C[C@H](C)N2CC3)c1", "cell line": "PC-3", "test": "cell growth or viability, MTT", "measurement": "pIC50", "result": 6.41}
{"Structure (SMILES)": "Nc1nc2c(c(=O)[nH]1)C[C@@H](CCc1ccc(C(=O)N[C@@H](CCC(=O)O)C(=O)O)cc1)CN2", "cell line": "R2/PCFT4", "test": "cell growth or viability", "setting": "96 h, pH 7.2", "measurement": "pIC50", "result": 6.61}
